Columns and labels:
[1] = system: MC-38; assay: Antitumor activity against the subcutaneously implanted C38 colon tumor in mice.; format: functional, Mus musculus; set-up: concentration or dose not given beside the values
Outline: (§1)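 Colon 38 fragments were implanted sc in BDF1 mice and grown to 4-8 mm diameter. Each mouse then got a single ip dose of the sodium salt in water, with light excluded. Doses rose in 1.5-fold steps up to 750 mg/kg or the maximum tolerated dose. Tumors were removed 24 h later, formalin-fixed, and sections were stained with hematoxylin/eosin. Necrosis was scored: ++ >90%, + 50-90%, − <50%. Groups of five mice, with 2-3 independent determinations per dose.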

[2] = system: Mus musculus; assay: Minimum dose required when administered intraperitoneally in mice as the sodium salt in water in a single dose.; format: functional
Outline: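 The minimum dose giving the cited necrosis level in sc colon 38 tumors (4-8 mm) in BDF1 mice. It was taken from a full dose profile at 1.5-fold intervals, given as a single ip dose of the sodium salt in water. The ceiling was 750 mg/kg or the maximum tolerated dose, defined as the highest dose causing no deaths in 24 h. Tumor histology was read at 24 h.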

[3] = system: Mus musculus; assay: Compound was evaluated in vivo, for antitumor activity, against the subcutaneously implanted C38 colon tumor in mice; 50-90%; format: functional; outline: as §1
[4] = system: Mus musculus; assay: Compound was evaluated in vivo, for antitumor activity, against the subcutaneously implanted C38 colon tumor in mice; 50-90%

Row | SMILES | Activity [1] [%] | minimum dose giving tumor necrosis [2] [mg/kg] | Activity [3] [%] | Activity [4] [%]
1 | O=C(O)Cc1cccc2c(=O)c3cccc(Cl)c3oc12 | 90 | 150 |  | 
2 | O=C(O)Cc1cccc2c(=O)c3ccccc3oc12 | >90 | 220 |  | 
3 | Cc1cccc2c(=O)c3cccc(CC(=O)O)c3oc12 | >90 | 30 |  | 
4 | Cc1c(N(C)C)ccc2c(=O)c3cccc(CC(=O)O)c3oc12 |  | 45 |  | 
5 | O=C(O)Cc1cccc2c(=O)c3ccc4c(c3oc12)CCC4 | >90 | 45 |  | 
6 | Cc1cccc2c(=O)c3c(C)ccc(CC(=O)O)c3oc12 | >90 | 65 |  | 
7 | Cc1c(Br)ccc2c(=O)c3cccc(CC(=O)O)c3oc12 | >90 | 45 |  | 
8 | O=C(O)Cc1cccc2c(=O)c3ccc4ccccc4c3oc12 | >90 | 65 |  | 
9 | Cc1cc(CC(=O)O)c2oc3c(C)cccc3c(=O)c2c1 | >90 | 220 |  | 
10 | COc1ccc2c(=O)c3cccc(CC(=O)O)c3oc2c1C | >90 | 30 |  | 
11 | Cc1c(Cl)ccc2c(=O)c3cccc(CC(=O)O)c3oc12 | >90 | 30 |  | 
12 | O=C(O)Cc1cccc2c(=O)c3cc4ccccc4cc3oc12 |  | 330 | 50 | 
13 | Cc1c(F)ccc2c(=O)c3cccc(CC(=O)O)c3oc12 | >90 | 45 |  | 
14 | Cc1ccc2c(=O)c3cccc(CC(=O)O)c3oc2c1Cl | >90 | 100 |  | 
15 | O=C(O)Cc1cccc2c(=O)c3ccc(Cl)c(Cl)c3oc12 |  | 100 |  | 50
16 | Cc1ccc2c(=O)c3cccc(C)c3oc2c1CC(=O)O | >90 | 45 |  | 
17 | O=C(O)Cc1cccc2c(=O)cc(-c3ccccc3)oc12 [MITOFLAXONE] | >90 | 330 |  | 
18 | Cc1ccc2c(=O)c3cccc(CC(=O)O)c3oc2c1C [VADIMEZAN] | >90 | 30 |  | 
